IDH1 R132H inh – blocks human IDH1 R132H reductase activity; hit rate 0.18% among 70,000; AID 624101; inhibition, % at 10 µM; diaphorase/resazurin fluorescence, 60 min; O75874; in the data active = inhibition above about 34%; inconclusive = no clear call, values can overlap the other calls; inactive = below about 11%;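 also: 0% = DMSO and 100% = no enzyme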
Target sequence (O75874 whole entry R132H): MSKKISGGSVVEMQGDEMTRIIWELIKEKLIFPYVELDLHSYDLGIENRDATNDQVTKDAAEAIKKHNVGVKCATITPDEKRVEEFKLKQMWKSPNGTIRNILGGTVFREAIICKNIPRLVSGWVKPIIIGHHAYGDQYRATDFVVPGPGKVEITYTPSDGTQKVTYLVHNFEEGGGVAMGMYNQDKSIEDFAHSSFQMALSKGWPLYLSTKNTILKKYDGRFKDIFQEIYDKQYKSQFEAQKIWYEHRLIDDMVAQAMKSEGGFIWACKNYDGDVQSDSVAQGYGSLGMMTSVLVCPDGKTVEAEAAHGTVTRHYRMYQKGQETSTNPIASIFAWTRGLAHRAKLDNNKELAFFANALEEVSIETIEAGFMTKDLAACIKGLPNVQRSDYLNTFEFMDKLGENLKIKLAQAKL
T cruzi growth-1 – blocks T. cruzi growth in NIH3T3 culture; T. cruzi beta-gal in NIH3T3, GalScreen luminescence, 90 h; inhibition, % at 8.34 µM; hit rate 5.9% among 77,000; AID 624255;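 active = mean inhibition above about 93%, with at least 55% of replicates each passing it, limit read from the data, passing the limit was not always enough; inconclusive = only one of those two conditions holds; inactive = neither condition holds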
KDM4C inh – KDM4C (human) demethylase inhibition | Q9H3R0 | GST-KDM4C 2-372, H3K9me3 peptide, LANCE TR-FRET | inhibition, % at 12.5 µM | hit rate 0.15% among 96,000;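 active = mean replicate inhibition above about 25%, with at least 55% of replicates also reaching it, limit read from the data, passing the limit was not always enough; inconclusive = only one of those two conditions met; inactive = neither condition met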
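Test system – GST-tagged GASC-1 (JMJD2C) catalytic fragment, aa 2-372 · Medium – HEPES buffer, pH 7.5, plus ascorbate · Reagent – H3K9me3 peptide with Fe(II)/2OG · Compound – one test concentration per compound · Timing – 30 min reaction, 60 min detection, RT · Technique – TR-FRET with Eu antibody and ULight streptavidin, EDTA stop · Read-out basis – inhibition from TR-FRET ratio decrease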
Pf Dd2 growth – blocks growth of Plasmodium falciparum Dd2 parasites; P. falciparum Dd2 growth, SYBR Green, 72 h; hits give low values; activity change, % at 10 µM; hit rate 2.3% among 94,000; AID 1159554; in the data active = activity change below about -80%; inconclusive = no clear call, values can overlap the other calls
T cruzi growth-2 – blocks T. cruzi growth in NIH3T3 host cells. shares compounds with T cruzi growth-1. T. cruzi beta-gal in NIH3T3, GalScreen luminescence, 90 h. inhibition, % at 8.35 µM. hit rate 72% among 5,600. AID 651739;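 active = mean replicate inhibition above about 95% and at least 55% of replicates individually reaching it, limit read from the data; inconclusive = only one of the two criteria is met; inactive = neither criterion is met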
T cruzi growth-3 – inhibitors of T. cruzi proliferation; shares compounds with T cruzi growth-1; AID 651740; T. cruzi beta-gal in NIH3T3, GalScreen luminescence, 90 h; inhibition, % at 2.09 µM; hit rate 21% among 5,600;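 active = mean inhibition above about 95%, with at least 55% of replicates also reaching it, limit read from the data; inconclusive = meets just one of the two conditions; inactive = meets neither condition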;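 also: plate controls were neutral control median for no effect and positive control median for full effect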
3T3 cytotox – cytotoxicity in mouse NIH/3T3 fibroblasts. shares compounds with T cruzi growth-1. AID 651742. cytotoxicity (signal decrease), % at 8.35 µM. NIH/3T3 viability, CellTiter-Glo ATP luminescence, 90 h. hit rate 14% among 5,600;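 active = mean signal decrease across replicates above about 35% based on untreated-well scatter, with enough replicates individually passing, limit read from the data; inconclusive = no rule stated though some were filed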;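 also: 0% = median of neutral control wells and 100% = median of positive control wells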
NIH3T3 tox 2 – cytotoxicity in mouse NIH/3T3 fibroblasts; NIH/3T3 viability, CellTiter-Glo ATP luminescence, 90 h; inhibition, % at 24.9 µM; shares compounds with T cruzi growth-1; hit rate 56% among 5,600;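 active = mean loss of cell viability signal at or above a set limit, and enough replicates individually reaching it; inconclusive = meets only the mean limit or only the replicate share; inactive = meets neither condition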;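 also: 0% = median of neutral control wells and 100% = median of positive control wells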
An asterisk follows results filed as active; ? = inconclusive; . = no result given. Most compounds without a hit are left out; they make up all but 5.8% or so of the library.

SMILES | IDH1 R132H inh | T cruzi growth-1 | KDM4C inh | Pf Dd2 growth | T cruzi growth-2 | T cruzi growth-3 | 3T3 cytotox | NIH3T3 tox 2
C[C@@H]1CCCCO[C@@H](CN(C)CC2CCCCC2)[C@@H](C)CN([C@@H](C)CO)C(=O)c2cc(NC(=O)Nc3ccc(F)cc3)ccc2O1 | 2 | 119* | 0 | -77 | 103* | 93 | 30 | 104*
COc1ccc(CN(C)C[C@@H]2Oc3ccc(NS(=O)(=O)c4ccc(OC)cc4)cc3CC(=O)N([C@H](C)CO)C[C@H]2C)cc1 | -2 | 105* | -1 | -8 | 103* | 81 | 6 | 20
C[C@H](CO)N1C[C@H](C)[C@@H](CN(C)CC2CC2)Oc2c(NC(=O)c3ccncc3)cccc2C1=O | -1 | 102* | . | 9 | 78 | 23 | -9 | ?
C[C@@H]1CCCCO[C@H](CN(C)Cc2ccc3c(c2)OCO3)[C@@H](C)CN([C@@H](C)CO)C(=O)c2cc(NC(=O)Nc3ccc(C(F)(F)F)cc3)ccc2O1 | . | ? | . | -66 | 97* | 116* | 117* | 104*
O=C(C[C@@H]1C[C@H]2c3cc(NC(=O)CC4CC4)ccc3O[C@H]2[C@@H](CO)O1)NCc1cccnc1 | 0 | 29 | -4 | 9 | . | . | . | .
C[C@@H]1CN([C@H](C)CO)S(=O)(=O)c2ccc(C#Cc3ccncc3)cc2O[C@@H]1CN(C)C(=O)Nc1ccc2c(c1)OCO2 | . | 25 | 4 | -52 | . | . | . | .
COc1ccccc1C#Cc1ccc([C@H]2[C@@H](CO)N3CCCCN(C(=O)C4CCC4)C[C@@H]23)cc1 | . | 106* | -2 | 3 | 111* | ? | 50* | 74*
C[C@@H]1CN([C@H](C)CO)S(=O)(=O)c2ccc(C#C[C@@H](C)O)cc2O[C@@H]1CN(C)C(=O)C1CCCCC1 | . | 51 | 2 | -3 | . | . | . | .
O=C(Nc1cccc(F)c1)N[C@@H]1CC[C@H](CCNS(=O)(=O)c2cccc(Cl)c2)O[C@@H]1CO | -1 | 153* | 0 | -20 | 18 | 8 | -1 | 1
COC(=O)c1ccccc1NC(=O)CN(c1ccc(C)c(Cl)c1)S(C)(=O)=O | 0 | . | . | . | . | . | . | .
CNC[C@H]1Oc2c(NC(=O)c3nc4ccccc4s3)cccc2C(=O)N([C@@H](C)CO)C[C@@H]1C | -2 | 33 | -1 | 12 | . | . | . | .
N#C[C@@H]1[C@@H](c2ccc(C3=CCCC3)cc2)[C@@H](CO)N1c1nc(-c2ccccc2)cs1 | . | 108* | -3 | 6 | 96* | 40 | 6 | 13
COCC(=O)Nc1ccc2c(c1)[C@H]1C[C@H](CC(=O)NCCc3ccccc3)O[C@H](CO)[C@H]1O2 | 1 | -13 | 1 | -16 | . | . | . | .
CN1C(=O)c2cc(NS(=O)(=O)c3ccc(F)cc3)ccc2OC[C@H]2O[C@H](CC(=O)O)CC[C@@H]21 | . | 15 | -1 | 2 | . | . | . | .
CC(C)NC(=O)N(C)C[C@H]1Oc2cc(-c3ccncc3)ccc2S(=O)(=O)N([C@@H](C)CO)C[C@H]1C | 1 | ? | -2 | -1 | 64 | -14 | 6 | 20
COc1ccc(NC(=O)Nc2ccc3c(c2)C(=O)N([C@H](C)CO)C[C@H](C)[C@@H](CN(C)C(=O)Nc2ccc(C(F)(F)F)cc2)OCCCC[C@H](C)O3)cc1 | 0 | ? | 1 | -90* | 112* | 107* | 10 | 1
Cc1ccccc1-c1ccc([C@@H]2[C@H](CO)N3CCCCN(C(=O)NC4CCCC4)C[C@@H]23)cc1 | . | 118* | 1 | -32 | 106* | 90 | 25 | 105*
Cc1ccc(-c2ccc3c(c2)O[C@@H](CN(C)C(=O)C2CCCCC2)[C@@H](C)CN([C@H](C)CO)S3(=O)=O)cc1 | . | 123* | -2 | -68 | 99* | 93 | 13 | 106*
